# Experimental data of several laboratories.
# Lines come from different studies, so protocols differ.
# Target: Testis-specific serine/threonine-protein kinase 2 (TSSK2, Homo sapiens, UniProt Q96PF2)
# Sequence (Q96PF2 1-358, as in one of the studies): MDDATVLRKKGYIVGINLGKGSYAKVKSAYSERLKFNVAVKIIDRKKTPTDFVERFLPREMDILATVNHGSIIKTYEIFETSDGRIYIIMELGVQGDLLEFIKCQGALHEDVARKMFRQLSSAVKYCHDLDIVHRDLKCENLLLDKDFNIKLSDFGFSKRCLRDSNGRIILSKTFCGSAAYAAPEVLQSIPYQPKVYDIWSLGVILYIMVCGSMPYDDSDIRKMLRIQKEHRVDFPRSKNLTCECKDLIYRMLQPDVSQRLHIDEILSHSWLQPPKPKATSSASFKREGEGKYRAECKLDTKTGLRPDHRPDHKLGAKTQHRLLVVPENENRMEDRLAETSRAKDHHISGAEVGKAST
Compound,assay,conditions,quantity,result
CCN(CC)c1ccc(C2=NNC(=O)CC2C)cc1[N+](=O)[O-] (stereo not shown),"enzyme activity, inhibitor",10 µM,remaining activity,96%
N#CCCc1ccc2c(c1)-c1[nH]c3ccc([N+](=O)[O-])cc3c1CC(=O)N2,cell-free assay,0.5 µM,remaining signal,78.7%
CC(C)(C)c1nc(-c2cccc(NS(=O)(=O)c3c(F)cccc3F)c2F)c(-c2ccnc(N)n2)s1,"enzyme activity, inhibitor, radiometric",1 µM,remaining activity,86%
Cc1cc(NC(=O)c2cccc3cc(-c4cccc5[nH]nc(N)c45)ccc23)ccc1F,"enzyme activity, inhibitor",0.1 µM,activity vs control,99%
CC(C)(O)[C@H]1CC[C@H](Nc2ccc3ncc(-c4cccc(C(F)(F)F)c4)n3n2)CC1,"enzyme activity, inhibitor",1 µM,remaining activity,101%
CCN(CC)CCNC(=O)c1c(C)[nH]c(/C=C2\C(=O)Nc3ccc(F)cc32)c1C,"enzyme activity, inhibitor",10 µM,inhibition,54%
COc1cc2ncnc(Nc3ccc(Oc4ccccc4)cc3C)c2cc1OC,"enzyme activity, inhibitor",1 µM,inhibition,-1%
Cc1ccc(Nc2nccc(N(C)c3ccc4c(C)n(C)nc4c3)n2)cc1S(N)(=O)=O,"enzyme activity, inhibitor",10 µM,inhibition,5%
O=C(Nc1cnn(-c2csc(C(=O)NC3COC3)c2)c1)Nc1ccccc1Cl,"enzyme activity, inhibitor",5 µM,remaining activity,91.5%
CNC(=O)c1cc(Oc2ccc(NC(=O)Nc3ccc(Cl)c(C(F)(F)F)c3)cc2)ccn1,"enzyme activity, inhibitor",0.3 µM,inhibition,-4%
O=C1Nc2ccc(Cl)cc2C1=Cc1cc(Cl)c(O)c(Cl)c1,cell-free assay,0.5 µM,remaining signal,94.4%
Cc1sc(C(=O)NC2COC2)cc1-n1cc(NC(=O)Nc2c(F)cccc2Cl)cn1,"enzyme activity, inhibitor",10 µM,remaining activity,84.7%
CCOc1cc(-c2nncn2C)ccc1Nc1ncc2cc(C)nc(NCC(C)(C)C)c2n1,"enzyme activity, inhibitor, FRET",1 µM,inhibition,< 15%
